Laboratory results published in ChEMBL document CHEMBL1154609, “Synthesis and antibacterial activity of isothiazolyl oxazolidinones and analogous 3(2H)-isothiazolones” (Eur J Med Chem, 2010).
In brackets after ≈: the same amount, converted by molar mass.

What was measured:
Staphylococcus aureus [1] = assay: Antibacterial activity against Staphylococcus aureus ATCC 29737 after 18 hrs by agar dilution method; assay type: functional; settings: ATCC 29737, 18 h
Outline: (§1)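 Agar dilution on Mueller Hinton agar; inoculum about 10^6 CFU/mL applied to plates with twofold serial dilutions of compound in distilled water, 0.01 to 100 μg/mL; 37 °C, 18 h. DMSO-supplemented medium at matching dilution run as solvent control. MIC = lowest concentration giving no visible growth on the plate.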

[2] = system: Staphylococcus epidermidis; assay: Antibacterial activity against Staphylococcus epidermidis ATCC 12229 after 18 hrs by agar dilution method; assay type: functional; settings: ATCC 12229, 18 h; outline: as §1
Escherichia coli = assay: Antibacterial activity against Escherichia coli ATCC 8739 after 18 hrs by agar dilution method; assay type: functional; settings: ATCC 8739, 18 h; outline: as §1
Salmonella typhimurium = assay: Antibacterial activity against Salmonella Typhimurium ATCC 1639 after 18 hrs by agar dilution method; assay type: functional, Salmonella enterica subsp. enterica serovar Typhimurium; settings: Salmonella enterica, ATCC 1639, 18 h; outline: as §1
Pseudomonas aeruginosa = assay: Antibacterial activity against Pseudomonas aeruginosa ATCC 9027 after 18 hrs by agar dilution method; settings: ATCC 9027, 18 h
Staphylococcus aureus [3] = assay: Antibacterial activity against methicillin-resistant Staphylococcus aureus isolate 1 after 18 hrs by agar dilution method; assay type: functional; settings: isolate 1, 18 h
Outline: (§2)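 Agar dilution on Mueller Hinton agar. Inoculum about 10^6 CFU/mL applied to plates holding two-fold serial dilutions of compound in distilled water, 0.01 to 100 μg/mL. Incubated 37 °C for 18 h. DMSO solvent control included. MIC taken as the lowest concentration giving no visible growth on the plate.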

[4] = Cytotoxicity against mouse NIH/3T3 cells after 24 hrs by MTT assay; assay type: cell-based; settings: NIH3T3, 24 h
Outline: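 NIH/3T3 normal mouse fibroblasts exposed to compounds for 24 h; viability read by MTT colorimetric assay.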

Staphylococcus aureus [5] = assay: Antibacterial activity against methicillin-resistant Staphylococcus aureus isolate 2 after 18 hrs by agar dilution method; assay type: functional; settings: isolate 2, 18 h; outline: as §2

COc1ccc(-n2sc(Cl)cc2=O)cc1
MIC (Staphylococcus aureus [1]): 1.5 µg/mL (≈ 6.21 µM) | MIC [2]: 0.25 µg/mL (≈ 1.03 µM) | MIC (Escherichia coli): 1.5 µg/mL (≈ 6.21 µM) | MIC (Salmonella typhimurium): 1.5 µg/mL (≈ 6.21 µM) | MIC (Pseudomonas aeruginosa): 0.01 µg/mL (≈ 0.0414 µM)

COc1ccc(N2CC(Cn3sccc3=O)OC2=O)cc1 (configuration not stated)
MIC (Staphylococcus aureus [1]): 50 µg/mL (≈ 163 µM) | MIC [2]: 50 µg/mL (≈ 163 µM) | MIC (Escherichia coli): 100 µg/mL (≈ 326 µM) | MIC (Salmonella typhimurium): 100 µg/mL (≈ 326 µM) | MIC (Pseudomonas aeruginosa): 100 µg/mL (≈ 326 µM)

O=c1ccsn1Cc1ccccc1
MIC (Staphylococcus aureus [1]): 12.5 µg/mL (≈ 65.4 µM) | MIC [2]: 6 µg/mL (≈ 31.4 µM) | MIC (Escherichia coli): 12.5 µg/mL (≈ 65.4 µM) | MIC (Salmonella typhimurium): 12.5 µg/mL (≈ 65.4 µM) | MIC (Pseudomonas aeruginosa): 12.5 µg/mL (≈ 65.4 µM)

O=c1ccsn1-c1cccc(F)c1
MIC (Staphylococcus aureus [1]): 6 µg/mL (≈ 30.7 µM) | MIC [2]: 3.25 µg/mL (≈ 16.6 µM) | MIC (Escherichia coli): 12.5 µg/mL (≈ 64 µM) | MIC (Salmonella typhimurium): 12.5 µg/mL (≈ 64 µM) | MIC (Pseudomonas aeruginosa): 12.5 µg/mL (≈ 64 µM)

CC(=O)c1ccc(-n2sc(Cl)cc2=O)cc1
MIC (Staphylococcus aureus [1]): 12.5 µg/mL (≈ 49.3 µM) | MIC [2]: 12.5 µg/mL (≈ 49.3 µM) | MIC (Escherichia coli): 12.5 µg/mL (≈ 49.3 µM) | MIC (Salmonella typhimurium): 25 µg/mL (≈ 98.5 µM) | MIC (Pseudomonas aeruginosa): 12.5 µg/mL (≈ 49.3 µM)

CC(=O)NC[C@H]1CN(c2ccc(N3CCOCC3)c(F)c2)C(=O)O1 [LINEZOLID]
MIC [2]: 0.03 µg/mL (≈ 0.0889 µM) | MIC (Escherichia coli): > 100 µg/mL | MIC (Salmonella typhimurium): > 100 µg/mL | MIC (Staphylococcus aureus [3]): 2 µg/mL (≈ 5.93 µM) | IC50 [4]: 465 µg/mL (≈ 1380 µM) | MIC (Pseudomonas aeruginosa): > 100 µg/mL

COc1ccc(-n2sccc2=O)cc1
MIC (Staphylococcus aureus [1]): 10 µg/mL (≈ 48.2 µM) | MIC [2]: 3 µg/mL (≈ 14.5 µM) | MIC (Escherichia coli): 25 µg/mL (≈ 121 µM) | MIC (Salmonella typhimurium): 12.5 µg/mL (≈ 60.3 µM) | MIC (Pseudomonas aeruginosa): 25 µg/mL (≈ 121 µM)

O=C1OC(Cn2sccc2=O)CN1c1ccc(Cl)cc1 (configuration not stated)
MIC (Staphylococcus aureus [1]): 1.5 µg/mL (≈ 4.83 µM) | MIC [2]: 1.5 µg/mL (≈ 4.83 µM) | MIC (Escherichia coli): 12.5 µg/mL (≈ 40.2 µM) | MIC (Salmonella typhimurium): 12.5 µg/mL (≈ 40.2 µM) | MIC (Staphylococcus aureus [5]): 12.5 µg/mL (≈ 40.2 µM) | MIC (Staphylococcus aureus [3]): 12.5 µg/mL (≈ 40.2 µM) | IC50 [4]: 194 µg/mL (≈ 624 µM) | MIC (Pseudomonas aeruginosa): 25 µg/mL (≈ 80.4 µM)

CC(=O)c1ccc(-n2sccc2=O)cc1
MIC (Staphylococcus aureus [1]): 12.5 µg/mL (≈ 57 µM) | MIC [2]: 12.5 µg/mL (≈ 57 µM) | MIC (Escherichia coli): 12.5 µg/mL (≈ 57 µM) | MIC (Salmonella typhimurium): 12.5 µg/mL (≈ 57 µM) | MIC (Pseudomonas aeruginosa): 12.5 µg/mL (≈ 57 µM)

O=c1cc(Cl)sn1-c1ccc(Cl)cc1
MIC (Staphylococcus aureus [1]): 0.1 µg/mL (≈ 0.406 µM) | MIC [2]: 0.1 µg/mL (≈ 0.406 µM) | MIC (Escherichia coli): 0.3 µg/mL (≈ 1.22 µM) | MIC (Salmonella typhimurium): 0.3 µg/mL (≈ 1.22 µM) | MIC (Pseudomonas aeruginosa): 0.6 µg/mL (≈ 2.44 µM)

O=c1ccsn1-c1ccc(N2CCOCC2)c(F)c1
MIC (Staphylococcus aureus [1]): 12.5 µg/mL (≈ 44.6 µM) | MIC [2]: 10 µg/mL (≈ 35.7 µM) | MIC (Escherichia coli): 25 µg/mL (≈ 89.2 µM) | MIC (Salmonella typhimurium): 25 µg/mL (≈ 89.2 µM) | MIC (Pseudomonas aeruginosa): 25 µg/mL (≈ 89.2 µM)

O=C1OC(Cn2sccc2=O)CN1c1ccc(F)cc1 (configuration not stated)
MIC (Staphylococcus aureus [1]): 0.75 µg/mL (≈ 2.55 µM) | MIC [2]: 1.5 µg/mL (≈ 5.1 µM) | MIC (Escherichia coli): 0.75 µg/mL (≈ 2.55 µM) | MIC (Salmonella typhimurium): 0.75 µg/mL (≈ 2.55 µM) | MIC (Staphylococcus aureus [5]): 12.5 µg/mL (≈ 42.5 µM) | MIC (Staphylococcus aureus [3]): 10 µg/mL (≈ 34 µM) | IC50 [4]: 174 µg/mL (≈ 591 µM) | MIC (Pseudomonas aeruginosa): 0.75 µg/mL (≈ 2.55 µM)

O=C1OC(Cn2sccc2=O)CN1c1ccc(C(F)(F)F)cc1 (configuration not stated)
MIC (Staphylococcus aureus [1]): 50 µg/mL (≈ 145 µM) | MIC [2]: 100 µg/mL (≈ 290 µM) | MIC (Escherichia coli): 100 µg/mL (≈ 290 µM) | MIC (Salmonella typhimurium): 100 µg/mL (≈ 290 µM) | MIC (Pseudomonas aeruginosa): 100 µg/mL (≈ 290 µM)

Cc1ccc(N2CC(Cn3sccc3=O)OC2=O)cc1 (configuration not stated)
MIC (Staphylococcus aureus [1]): 25 µg/mL (≈ 86.1 µM) | MIC [2]: 25 µg/mL (≈ 86.1 µM) | MIC (Escherichia coli): 25 µg/mL (≈ 86.1 µM) | MIC (Salmonella typhimurium): 25 µg/mL (≈ 86.1 µM) | MIC (Pseudomonas aeruginosa): 25 µg/mL (≈ 86.1 µM)

CN[C@H](CC(C)C)C(=O)N[C@H]1C(=O)N[C@@H](CC(N)=O)C(=O)N[C@H]2C(=O)N[C@H]3C(=O)N[C@H](C(=O)N[C@H](C(=O)O)c4cc(O)cc(O)c4-c4cc3ccc4O)[C@H](O)c3ccc(c(Cl)c3)Oc3cc2cc(c3O[C@@H]2O[C@H](CO)[C@@H](O)[C@H](O)[C@H]2O[C@H]2C[C@](C)(N)[C@H](O)[C@H](C)O2)Oc2ccc(cc2Cl)[C@H]1O [VANCOMYCIN]
MIC (Staphylococcus aureus [1]): 0.75 µg/mL (≈ 0.518 µM) | MIC [2]: 0.75 µg/mL (≈ 0.518 µM) | MIC (Escherichia coli): > 100 µg/mL | MIC (Salmonella typhimurium): > 100 µg/mL | MIC (Pseudomonas aeruginosa): > 100 µg/mL

O=C1OC(Cn2sccc2=O)CN1c1cccc(Cl)c1 (configuration not stated)
MIC (Staphylococcus aureus [1]): 12.5 µg/mL (≈ 40.2 µM) | MIC [2]: 12.5 µg/mL (≈ 40.2 µM) | MIC (Escherichia coli): 12.5 µg/mL (≈ 40.2 µM) | MIC (Salmonella typhimurium): 12.5 µg/mL (≈ 40.2 µM) | MIC (Pseudomonas aeruginosa): 12.5 µg/mL (≈ 40.2 µM)

Cc1ccc(-n2sc(Cl)cc2=O)cc1
MIC (Staphylococcus aureus [1]): 5 µg/mL (≈ 22.2 µM) | MIC [2]: 0.5 µg/mL (≈ 2.22 µM) | MIC (Escherichia coli): 5 µg/mL (≈ 22.2 µM) | MIC (Salmonella typhimurium): 5 µg/mL (≈ 22.2 µM) | MIC (Pseudomonas aeruginosa): 0.01 µg/mL (≈ 0.0443 µM)
